According to ChEMBL document CHEMBL4130485, “Inhibitors of Yellow Fever Virus replication based on 1,3,5-triphenyl-4,5-dihydropyrazole scaffold: Design, synthesis and antiviral evaluation” (Eur J Med Chem, 2017):

Experiments:
[1] = tested on: Mammalian orthoreovirus 1; test: Antiviral activity against Reovirus 1 infected in golden hamster BHK21 cells assessed as protection against virus-induced cytopathic effect after 3 to 4 days by MTT assay; type: functional, organism-based; details: Mammalian orthoreovirus 1, BHK-21
Outline: (§1)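 BHK-21 cells (MDBK for BVDV) seeded at 5×10^4 (BHK) or 3×10^4 (MDBK) cells/well and grown overnight to confluence. Infected at m.o.i. 0.01 in maintenance MEM-Earle with 0.5% inactivated FBS. Serial compound dilutions added 2 h later (final 100, 20, 4, 0.8 µM; DMSO ≤0.1%). Viability read by MTT after 3–4 days at 37 °C. EC50 obtained by linear regression against untreated controls; mean of three determinations.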

[2] = tested on: West Nile virus; test: Antiviral activity against West Nile virus clinical isolate infected in golden hamster BHK21 cells assessed as protection against virus-induced cytopathic effect after 3 to 4 days by MTT assay; type: functional, organism-based; details: BHK-21; outline: as §1
[3] = tested on: Human immunodeficiency virus 1; test: Antiviral activity against HIV1 3B infected in human MT4 cells assessed as protection against virus-induced cytopathic effect after 4 days by MTT assay; type: functional, organism-based; details: Human immunodeficiency virus 1, 3B, MT4, 96 h
Outline: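 MT-4 cells (1×10^4/well) in RPMI with serial compound dilutions, infected with 100 CCID50 HIV-1 (m.o.i. 0.01). Viability read by MTT after 4 days at 37 °C. EC50 for 50% protection from cytopathicity obtained by linear regression versus untreated controls; mean of three determinations.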

[4] = tested on: dengue virus type 2; test: Antiviral activity against Dengue virus type 2 clinical isolate infected in golden hamster BHK21 cells assessed as protection against virus-induced cytopathic effect after 3 to 4 days by MTT assay; type: functional, organism-based; details: BHK-21; outline: as §1
[5] = tested on: Yellow fever virus; test: Antiviral activity against Yellow fever virus 17D vaccine (Stamaril Pasteur J07B01) infected in golden hamster BHK21 cells assessed as protection against virus-induced cytopathic effect after 3 to 4 days by MTT assay; type: functional, organism-based; details: BHK-21; outline: as §1
[6] = Cytotoxicity against African green monkey Vero 76 cells assessed as decrease in cell viability after 48 to 96 hrs by MTT assay; type: cell-based; details: chlorocebus sabaeus
Outline: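 Vero 76 cells seeded at 5×10^5 cells/mL in D-MEM with 10% FBS and incubated with serial compound dilutions at 37 °C, 5% CO2. Viability read by MTT after 48–96 h. CC50 by linear regression versus untreated controls.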

[7] = Cytotoxicity against human MT4 cells assessed as decrease in cell viability after 96 hrs by MTT assay; type: cell-based
Outline: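 Exponentially growing MT-4 cells seeded at 1×10^5 cells/mL in RPMI-1640 with 10% FBS and incubated with serial compound dilutions at 37 °C, 5% CO2. Viability read by MTT after 96 h. CC50 by linear regression versus untreated controls.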

[8] = tested on: Human orthopneumovirus; test: Antiviral activity against Human respiratory syncytial virus A2 ATCC VR 1540 infected in African green monkey Vero 76 cells assessed as protection against virus-induced cytopathic effect after 5 days by crystal violet staining-based plaque reduction assay; type: functional, organism-based; details: ATCC VR 1540, Vero 76, 120 h
[9] = tested on: Yellow fever virus; test: Potency index, ratio of azauridine EC50 to compound EC50 for Yellow fever virus 17D vaccine (Stamaril Pasteur J07B01); type: functional
[10] = tested on: Vaccinia virus; test: Antiviral activity against Vaccinia virus Lister ATCC VR 1549 infected in African green monkey Vero 76 cells assessed as protection against virus-induced cytopathic effect after 3 days by crystal violet staining-based plaque reduction assay; type: functional, organism-based; details: Orthopoxvirus vaccinia, ATCC VR 1549, Vero 76, 72 h
[11] = Cytotoxicity against golden hamster BHK21 cells assessed as decrease in cell viability after 72 hrs by MTT assay; type: cell-based, Mesocricetus auratus, BHK-21
Outline: (§2)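 Uninfected MDBK (6×10^5 cells/mL, 10% horse serum) or BHK (1×10^6 cells/mL, 10% FBS) cells in MEM-Earle with serial compound dilutions at 37 °C, 5% CO2, run in parallel with the antiviral assays. Viability read by MTT after 72 h. CC50 by linear regression; mean of three determinations.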

[12] = tested on: Vesicular stomatitis Indiana virus; test: Antiviral activity against Vesicular stomatitis virus Indiana ATCC VR 158 infected in African green monkey Vero 76 cells assessed as protection against virus-induced cytopathic effect after 2 days by crystal violet staining-based plaque reduction assay; type: functional, organism-based; details: ATCC VR 158, Vero 76, 48 h
[13] = tested on: Human alphaherpesvirus 1; test: Antiviral activity against Human herpesvirus 1 KOS ATCC VR 1493 infected in African green monkey Vero 76 cells assessed as protection against virus-induced cytopathic effect after 3 days by crystal violet staining-based plaque reduction assay; type: functional, organism-based; details: Human alphaherpesvirus 1, KOS, Vero 76, 72 h
[14] = tested on: Bovine viral diarrhea virus 1; test: Antiviral activity against Bovine viral diarrhea virus NADL ATCC VR 534 infected in bovine MDBK cells assessed as protection against virus-induced cytopathic effect after 3 to 4 days by MTT assay; type: functional, organism-based, Bovine viral diarrhea virus 1-NADL; details: Bovine viral diarrhea virus isolates and strains, ATCC VR 534, MDBK; outline: as §1
[15] = tested on: Enterovirus C; test: Antiviral activity against Enterovirus C Sabin […] infected in African green monkey Vero 76 cells assessed as protection against virus-induced cytopathic effect after 2 days by crystal violet staining-based plaque reduction assay; type: functional, organism-based; details: Vero 76, 48 h
[16] = Antiviral activity against Human enterovirus B Faulkner ATCC VR 185 infected in African green monkey Vero 76 cells assessed as protection against virus-induced cytopathic effect after 3 days by crystal violet staining-based plaque reduction assay; type: functional, cell-based; details: Faulkner ATCC VR 185, Vero 76, 72 h
[17] = Cytotoxicity against bovine MDBK cells assessed as decrease in cell viability after 72 hrs by MTT assay; type: cell-based, Bos taurus; details: cattle; outline: as §2
[18] = Selectivity index, ratio of CC50 for golden hamster BHK21 cells to EC50 for Yellow fever virus 17D; type: toxicity; details: read-out: Ratio CC50/EC50
Outline: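 Selectivity index calculated as BHK-21 CC50 divided by YFV EC50, both from MTT assays.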

Compound	EC50 [1] [µM]	EC50 [2] [µM]	EC50 [3] [µM]	EC50 [4] [µM]	EC50 [5] [µM]	CC50 [6] [µM]	CC50 at 96 h [7] [µM]	EC50 [8] [µM]	Ratio EC50 [9]	EC50 [10] [µM]	CC50 at 72 h [11] [µM]	EC50 [12] [µM]	EC50 [13] [µM]	EC50 [14] [µM]	EC50 [15] [µM]	EC50 [16] [µM]	CC50 at 72 h [17] [µM]	selectivity ratio [18]
NS(=O)(=O)c1ccc(N2N=C(c3ccc(OCc4ccccc4)cc3)CC2c2ccc(F)cc2)cc1 (stereo unspecified)	> 69	> 60	> 100	> 60	1.9	90	> 100	> 90	10	> 90	60 to 69	> 90	> 90	> 100	> 90	> 90	> 100	31.6
Cc1ccc(C2CC(c3ccccc3)=NN2c2ccc(S(N)(=O)=O)cc2)cc1 (stereo unspecified)	> 7	> 8	> 40	> 8	2.2	20	40	> 20	10	> 20	7 to 8	> 20	> 20	> 32	> 20	> 20	32	3.6
Nc1nc2c(ncn2COCCO)c(=O)[nH]1 [ACYCLOVIR]	–	–	–	–	–	> 100	–	–	–	–	–	–	1.8	–	–	–	–	–
COc1c(C)c2c(c(O)c1C/C=C(\C)CCC(=O)O)C(=O)OC2 [MYCOPHENOLIC ACID]	–	–	–	–	–	9	–	–	–	–	–	–	–	–	–	–	–	–
NS(=O)(=O)c1ccc(N2N=C(c3ccccc3)CC2c2ccccc2F)cc1 (stereo unspecified)	> 21	–	> 42	–	> 21	28	42	> 28	10	> 28	21	> 28	> 28	> 19	> 28	> 28	19	–
Cc1cccc(C2CC(c3ccccc3)=NN2c2ccc(S(N)(=O)=O)cc2)c1 (stereo unspecified)	> 25	–	> 37	–	> 25	25	37	> 25	10	> 25	25	> 25	> 25	> 23	> 25	> 25	23	–
Cc1ccccc1C1CC(c2ccccc2)=NN1c1ccc(S(N)(=O)=O)cc1 (stereo unspecified)	> 14	> 14	> 43	> 14	2.2	24	43	> 24	10	> 24	14	> 24	> 24	> 18	> 24	> 24	18	6.4
NS(=O)(=O)c1ccc(N2N=C(c3ccccc3)CC2c2ccc(F)cc2)cc1 (stereo unspecified)	> 12	> 13	> 45	> 13	2.6	23	45	> 23	10	> 23	12 to 13	> 23	> 23	> 18	> 23	> 23	18	5
NS(=O)(=O)c1ccc(N2N=C(c3ccccc3)CC2c2ccccc2)cc1 (stereo unspecified)	> 15	–	> 42	–	> 15	22	42	> 22	10	> 22	15	> 22	> 22	> 16	> 22	> 22	16	–
NS(=O)(=O)c1ccc(N2N=C(c3ccccc3)CC2c2cccc(Cl)c2)cc1 (stereo unspecified)	> 8	> 9	10	> 9	2.5	21	41	> 21	10	> 21	8 to 9	> 21	> 21	> 2	> 21	> 21	2	3.6
NS(=O)(=O)c1ccc(N2N=C(c3ccccc3)CC2c2ccccc2Cl)cc1 (stereo unspecified)	> 13	> 14	> 44	> 14	2.4	26	44	> 26	10	> 26	13 to 14	> 26	> 26	> 9	> 26	> 26	9	5.8
Cc1ccccc1C1CC(c2ccc(OCc3ccccc3)cc2)=NN1c1ccc(S(N)(=O)=O)cc1 (stereo unspecified)	> 20	> 22	> 100	> 22	1.8	100	≥ 100	> 100	10	> 100	20 to 22	> 100	> 100	> 100	> 100	> 100	> 100	12.2
C[C@@]1(O)[C@H](O)[C@@H](CO)O[C@H]1n1cnc2c(=O)[nH]c(N)nc21 [2'-B-METHYL-GUANOSINE]	–	0.8	–	1.7	–	–	–	–	–	–	–	–	–	–	–	–	–	–
NS(=O)(=O)c1ccc(N2N=C(c3ccccc3)CC2c2cccc(F)c2)cc1 (stereo unspecified)	> 15	–	13	–	≥ 15	24	44	> 24	10	> 24	15	> 24	> 24	> 20	> 24	> 24	20	–
NS(=O)(=O)c1ccc(N2N=C(c3ccccc3)CC2c2ccc(Cl)cc2)cc1 (stereo unspecified)	> 32	–	> 36	–	> 32	21	36	> 21	10	> 21	32	> 21	> 21	> 11	> 21	> 21	11	–
